Experiment [1] is described as follows: HUVEC growth inhibition – cell-based, human, primary screen (AID 575;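 active = viability at or below 30% in both replicate assays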;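 also: 100% = median of untreated cell wells with 0.1% DMSO on each plate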). As to conditions: HUVEC proliferation, CellTiter-Glo luminescence, 72 h; at 10 µM; stronger effect = lower value. In a few lines: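 Assay system: primary human umbilical vein endothelial cells / Buffer or medium: endothelial basal medium with 2% FBS plus growth supplements / Compound dosing: one dose, 10 µM final, 0.1% DMSO / Timing: 72 h treatment at 37 °C / Signal: CTG luminescence / Benchmarks: 32 DMSO-only cell-control wells (high), 32 MePR drug-control wells (low) per plate / Plate: collagen-coated 384-well format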

A short description of experiment [2]: H69AR cell proliferation blockers – human, duplicate replicates, primary screen (AID 580;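 active = viability at or under a set limit in both replicates, limit being median viability minus 3 SD, cut at about 48% in these data, passing the limit was not always enough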;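 also: 100% = mean luminescence of untreated wells and 0% = no signal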). Conditions: H69AR lung tumor cells viability, ATP luminescence, 72 h; at 10 µM; stronger effect = lower value.
The nature of experiment [3]: MRP1 drug-resistance reversers in H69AR cells – cell-based, doxorubicin co-treatment, pilot screen (AID 601). Conditions: CellTiter-Glo, 72 h, at 10 µM; for differential viability (reversal): stronger effect = higher value.
Experiment [4] in a line: yeast transport mutant growth inhibition pilot in 384-well plates, post-Golgi transport modulator project (AID 636; in the data active = inhibition above about 31%). As to conditions: absorbance 615 nm, about 18 h, stronger effect = higher value.
The nature of experiment [5]: growth suppression of yeast trafficking mutant, preliminary HTS, modulators of trafficking downstream of Golgi apparatus project, 1536-format plate, OD 615 nm (AID 637; in the data active = inhibition above about 30%). Conditions: yeast transport mutant growth, absorbance 615 nm, 18 h; stronger effect = higher value.
Setting [6] is: H69AR cells + 2 uM doxorubicin, measured here: viability with 2 uM doxorubicin, stronger effect = lower value.
Setting [7] is: H69AR cells, compound alone cytotoxicity.

Calls of active or inactive are those of the source.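 The calls were made as follows, unless noted: active = viability loss from added drug above about 55%, and viability with drug at most 40%, in both replicates (limit read from the data, passing the limit was not always enough); inconclusive = both conditions met in only one replicate; inactive = neither replicate meets both conditions.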

As to `COCC(C)NC(=O)CCS(=O)(=O)c1nc(-c2ccc(OC)cc2)cc(C(F)(F)F)n1` (stereo unspecified), the viability is 8.82% (active) in experiment [1], 23.7% (active) in experiment [2], 35.3% in experiment [3] (setting [6]) and 23.7% in experiment [3] (setting [7]). For the same molecule, the differential viability (reversal) in experiment [3] (H69AR cells + 2 uM doxorubicin) was -11.7% (inactive). The inhibition is -7.87% (inactive) in experiment [4] and -0.63% (inactive) in experiment [5].
Turning to `O=C(O)C1CC(=O)N(c2ccc(OCc3c(F)cccc3Cl)cc2)C1` (stereo unspecified), the viability was 105% (inactive) in experiment [1], 105% (inactive) in experiment [2], 101% in experiment [3] (setting [6]) and 105% in experiment [3] (setting [7]). The differential viability (reversal) in experiment [3] (H69AR cells + 2 uM doxorubicin) is 4.8% (inactive). Besides, the inhibition in experiment [4] was -0.52% (inactive); in experiment [5], -1.9% (inactive).
Turning to `COc1cccc2cc(C(=O)n3ccc(C)n3)c(=O)oc12`, the viability in experiment [1] was 111% (inactive); in experiment [2], 93.4% (inactive); in experiment [3] (setting [6]) it was 90.6%; in experiment [3] (setting [7]), 93.4%. The differential viability (reversal) in experiment [3] (H69AR cells + 2 uM doxorubicin) is 2.8% (inactive). Further, the inhibition is -3.29% (inactive) in experiment [4] and 7.14% (inactive) in experiment [5].
With `CCS(=O)(=O)c1nc2ccccc2n1CC(=O)N1CCOCC1`, the viability in experiment [1] is 95.4% (inactive); in experiment [2] it was 91% (inactive); in experiment [3] (setting [6]) it was 87.2%; in experiment [3] (setting [7]), 91%. Moreover, the differential viability (reversal) in experiment [3] (H69AR cells + 2 uM doxorubicin) is 3.73% (inactive). Moreover, the inhibition in experiment [4] was -5.32% (inactive); in experiment [5], -1.27% (inactive).
As to `COc1ccc(S(=O)(=O)NCc2ccco2)cc1-c1nnc2c3ccccc3c(C)nn12`, the viability in experiment [1] was 88.1% (inactive); in experiment [2], 83.9% (inactive); in experiment [3] (setting [6]), 94.2%; in experiment [3] (setting [7]) it was 83.9%. In addition, in experiment [3] (H69AR cells + 2 uM doxorubicin), the differential viability (reversal) was -10.3% (inactive). Further, the inhibition was -5.92% (inactive) in experiment [4] and 7.14% (inactive) in experiment [5].
As for `COc1cccc(-n2c(SCC(=O)OC(C)C)nnc2-c2cccnc2)c1`, the viability in experiment [1] is 88.3% (inactive); in experiment [2] it was 97.4% (inactive); in experiment [3] (setting [6]) it was 93.2%; in experiment [3] (setting [7]) it was 97.4%. The differential viability (reversal) in experiment [3] (H69AR cells + 2 uM doxorubicin) was 4.17% (inactive). For the same molecule, the inhibition is -1.32% (inactive) in experiment [4] and -3.02% (inactive) in experiment [5].
For `Cc1ccc(NC(=O)C2CCCNC2=O)nc1` (stereo unspecified), the viability in experiment [1] is 106% (inactive); in experiment [2], 97.8% (inactive); in experiment [3] (setting [6]), 94%; in experiment [3] (setting [7]) it was 97.8%. Moreover, the differential viability (reversal) in experiment [3] (H69AR cells + 2 uM doxorubicin) is 3.79% (inactive). Besides, the inhibition in experiment [4] is -0.13% (inactive); in experiment [5], -2.7% (inactive).
Consider `O=S(=O)(c1ccccc1)N1CCN(C2CCCCCCC2)CC1`, for which the viability in experiment [1] is 100% (inactive); in experiment [2], 87.5% (inactive); in experiment [3] (setting [6]) it was 94.3%; in experiment [3] (setting [7]), 87.5%. For the same molecule, the differential viability (reversal) in experiment [3] (H69AR cells + 2 uM doxorubicin) is -6.82% (inactive). Further, the inhibition is -1.45% (inactive) in experiment [4] and 1.9% (inactive) in experiment [5].
As for `CON(C)c1nc(Oc2ccc(=O)[nH]n2)nc(N(C)C)n1`, the viability in experiment [1] is 87.6% (inactive); in experiment [2], 97.9% (inactive); in experiment [3] (setting [6]), 86.2%; in experiment [3] (setting [7]) it was 97.9%. Besides, the differential viability (reversal) in experiment [3] (H69AR cells + 2 uM doxorubicin) was 11.8% (inactive). Besides, the inhibition was -4.4% (inactive) in experiment [4] and 4.44% (inactive) in experiment [5].
Turning to `CCC1(CC)C(=O)C(C)(C)C(=O)OC1c1cccs1` (stereo unspecified), the viability in experiment [1] is 120% (inactive); in experiment [2], 90.7% (inactive); in experiment [3] (setting [6]), 85.7%; in experiment [3] (setting [7]) it was 90.7%. In experiment [3] (H69AR cells + 2 uM doxorubicin), the differential viability (reversal) was 5.04% (inactive). Moreover, the inhibition in experiment [4] was -2.89% (inactive); in experiment [5] it was 2.86% (inactive).
Turning to `CCOC(=O)c1cc2oc(C)cc2n1CC(=O)OC1CCCCC1`, the viability in experiment [1] was 90.9% (inactive); in experiment [2], 87.3% (inactive); in experiment [3] (setting [6]) it was 86.8%; in experiment [3] (setting [7]) it was 87.3%. For the same molecule, in experiment [3] (H69AR cells + 2 uM doxorubicin), the differential viability (reversal) was 0.485% (inactive). Also, the inhibition in experiment [4] is -2.73% (inactive); in experiment [5] it was 5.24% (inactive).
With `COc1cc(NS(=O)(=O)c2cccc3nsnc23)c(C(=O)O)cc1OC`, the viability in experiment [1] was 102% (inactive); in experiment [2], 102% (inactive); in experiment [3] (setting [6]), 93.4%; in experiment [3] (setting [7]), 102%. Moreover, the differential viability (reversal) in experiment [3] (H69AR cells + 2 uM doxorubicin) is 8.71% (inactive). The inhibition in experiment [4] is -1.43% (inactive); in experiment [5], -1.9% (inactive).
As for `CSc1cccc(NC(=O)CN(C)S(=O)(=O)c2ccccc2)c1`, the viability is 74.9% (inactive) in experiment [1], 95.1% (inactive) in experiment [2], 80% in experiment [3] (setting [6]) and 95.1% in experiment [3] (setting [7]). The differential viability (reversal) in experiment [3] (H69AR cells + 2 uM doxorubicin) was 15.1% (inactive). Also, the results for the inhibition in experiment [4] and in experiment [5] were -4.93% (inactive) and 1.27% (inactive), respectively.
Consider `O=C(O)C1C2CCC(O2)C1C(=O)Nc1cccc(F)c1` (stereo unspecified), for which the viability in experiment [1] is 80.9% (inactive); in experiment [2], 90.8% (inactive); in experiment [3] (setting [6]), 80.5%; in experiment [3] (setting [7]), 90.8%. In addition, the differential viability (reversal) in experiment [3] (H69AR cells + 2 uM doxorubicin) was 10.3% (inactive). In addition, the inhibition is -4.74% (inactive) in experiment [4] and 3.02% (inactive) in experiment [5].
Turning to `COc1ccc(CN2C(=O)C(O)(CC(=O)c3c(C)n[nH]c3C)c3ccccc32)cc1OC` (stereo unspecified), the viability in experiment [1] is 105% (inactive); in experiment [2], 95.4% (inactive); in experiment [3] (setting [6]), 92%; in experiment [3] (setting [7]) it was 95.4%. Also, the differential viability (reversal) in experiment [3] (H69AR cells + 2 uM doxorubicin) is 3.36% (inactive). Moreover, the results for the inhibition in experiment [4] and in experiment [5] were -0.53% (inactive) and -4.44% (inactive), respectively.
For `O=C(CN(CC1CCCO1)C(=O)CCC(=O)Nc1ccccn1)NCC1CCCO1` (stereo unspecified), the viability in experiment [1] was 103% (inactive); in experiment [2], 100% (inactive); in experiment [3] (setting [6]), 88.2%; in experiment [3] (setting [7]), 100%. Moreover, in experiment [3] (H69AR cells + 2 uM doxorubicin), the differential viability (reversal) was 11.8% (inactive). Also, the values for the inhibition in experiment [4] and in experiment [5] were -7.73% (inactive) and -3.97% (inactive), respectively.
`O=C(Nc1ccc2c(c1)OCO2)c1cccc(Cl)c1`: the viability in experiment [1] was 71.4% (inactive); in experiment [2], 104% (inactive); in experiment [3] (setting [6]), 90.3%; in experiment [3] (setting [7]), 104%. For the same molecule, in experiment [3] (H69AR cells + 2 uM doxorubicin), the differential viability (reversal) was 13.2% (inactive). Moreover, the results for the inhibition in experiment [4] and in experiment [5] were -3.87% (inactive) and 16.8% (inactive), respectively.
In the case of `CCSc1ccccc1C(=O)NCc1ccc(S(N)(=O)=O)cc1`, the viability in experiment [1] was 99.2% (inactive); in experiment [2], 93.7% (inactive); in experiment [3] (setting [6]), 87.5%; in experiment [3] (setting [7]), 93.7%. Also, the differential viability (reversal) in experiment [3] (H69AR cells + 2 uM doxorubicin) was 6.25% (inactive). Besides, the inhibition is -5.2% (inactive) in experiment [4] and -1.27% (inactive) in experiment [5].

(Values after PubChem BioAssay.)
